DTT redox prof: compounds producing H2O2 with reducing agent – biochemical, NIH compound library profiling, artefact control for MLSCN library redox annotation, primary screen; actives 0.03% (n = 200,000); DTT-dependent redox cycling H2O2, phenol red/HRP absorbance; 100% = 100 µM peroxide control, 0% = buffer; activation, % at 10 µM;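 active means activation of at least 50% relative to the plate's high and low controls in the primary single-dose screen; inactive means activation below 50%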;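 further: compound incubated with DTT at 0.8 mM final as the reducing agent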
TNAP act hi DEA: TNAP (human) activation, high acceptor; P05186; purified TNAP, CDP-star luminescence, 1 M DEA, 30 min; stronger effect = higher value; 0 = EDTA background, 1 = DMSO-only activity; activation factor at 20 µM; 200,000 tested, under 10 active; AID 1136;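 active means activation factor at least 2 at 20 µM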
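Test system – human TNAP · Doses – 20 µM single point · Incubation – 30 min, room temperature · Signal – luminescent substrate turnover signal · Read-out basis – activation factor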
TNAP inh noacc: TNAP (human) inhibition, acceptor-free conditions | P05186 | purified TNAP, CDP-star luminescence, 30 min | inhibition, % at 20 µM | actives 0.26% (n = 200,000) | AID 1012;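 active means tissue-nonspecific alkaline phosphatase inhibition above about 50% at 20 µM in the single-dose screen, limit read from the data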;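 further: 0% = DMSO negative control and 100% = EDTA positive control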
PERK inh: human PERK inhibition, primary cell-based screen; Q9NZJ5; CHO PERK-DD fusion, SEAP luminescence translation reporter; inhibition, % at 5.6 µM; actives 0.17% (n = 220,000); AID 1416;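 active means inhibition above the mean inhibition of all tested compounds plus 3 SD, set separately per screening campaign, cut at about 2.9% in these data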;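 further: PERK kinase domain activated by AP20187 dimerizer at 100 nM; 0% = DMSO with dimerizer and 100% = rapamycin at 8.4 µM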
p97 inhibitor: inhibitors of human p97 ATPase; recombinant p97 ATPase, Kinase-Glo ATP luminescence, 3 h; actives 0.42% (n = 220,000); AID 1481; P55072; inhibition, % at 8 µM; in the data active means inhibition above about 15%;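 further: 0% = DMSO vehicle and 100% = wells lacking enzyme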
TNAP inh hiacc: inhibitors of human TNAP at high phosphate acceptor concentration; actives 0.03% (n = 200,000); inhibition, % at 20 µM; purified TNAP, CDP-star luminescence, 1 M DEA;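 active means over 50% inhibition of tissue-nonspecific alkaline phosphatase at 20 µM in the single-dose screen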;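 further: plate controls were DMSO wells for no effect and EDTA-quenched wells as full inhibition for full effect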
p97 confirm: confirmation of human p97 ATPase inhibitors; shares compounds with p97 inhibitor; recombinant p97 ATPase, Kinase-Glo ATP luminescence; inhibition, % at 8 µM; actives 44% (n = 760); AID 1517;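 active means percent inhibition of p97 ATPase above a set limit, the primary screen's mean plus 3 SD, cut at about 15% in these data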;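 further: 0% = DMSO wells and 100% = wells lacking p97 protein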
* = called active by the depositor; x = no result shown. A selection: hits, their analogues and other compounds. The true share with any hit is near 0.86%.

SMILES	DTT redox prof	TNAP act hi DEA	TNAP inh noacc	PERK inh	p97 inhibitor	TNAP inh hiacc	p97 confirm
Cc1ccsc1C=Nc1ccc(O)cc1	1	1	-7	1	25*	3	3
CC(=O)NCCC(=O)Nc1ccc(C(N)=O)cc1	0	1	-2	1	23*	-2	7
CCOC(=O)c1c(NC(N)=O)sc(C)c1C	3	0.9	-2	1	0	8	x
CCOC(=O)C[N+]1(C)CCN(C(C)=O)CC1	-2	1	-4	1	1	-4	x
N#CC1=C(N)NC(=S)C(C(N)=O)C1c1ccc(Cl)cc1Cl (stereo not given)	0	1	-2	0	3	-2	x
Cc1ccc(Cl)cc1-c1ccc(C=Nc2ccc(N3CCOCC3)cc2)o1	0	1	-1	0	8	0	x
Cc1ccc(-c2[nH]c(-c3ccc(C(=O)O)cc3)nc2-c2ccccc2)cc1	0	1	-15	1	-2	-3	x
C#CCOCCOCCOCCNc1nc(N2CCN(C(=O)[C@H](CCCCN)n3cc([C@@H](N)CO)nn3)CC2)nc(N2CCN(C(=O)[C@H](Cc3cc4ccccc4[nH]3)n3cc([C@@H](N)Cc4ccc(O)cc4)nn3)CC2)n1	-2	1.1	-10	1	7	-6	x
Fc1ccc(NC(=S)NC23CN4CN(CN(C4)C2)C3)cc1	0	1	-6	1	6	-4	x
O=C1/C(=C/C=C/c2ccco2)SC(=S)N1c1ccc(O)cc1	x	x	x	1	58*	x	31*
COc1ccc(Cc2nnc3c4cnn(C)c4ncn23)cc1	3	1	35	0	0	-3	x
O=C(N/N=C/c1ccc([N+](=O)[O-])cc1)c1cc(-c2ccc3c(c2)OCO3)n[nH]1	x	x	x	1	7	x	x
Cc1ccc(C)c(SCC(=O)OC/C(O)=C(\C#N)c2nc3ccccc3[nH]2)c1	0	1.1	-10	0	18*	-6	40*
CC(C)C(C(=O)O)N1C(=O)/C(=C/C=C/c2ccco2)SC1=S (stereo not given)	2	0.9	27	2	19*	9	7
Clc1nc2c(-c3ccccc3)nnn2c2ccccc12	x	x	x	0	17*	x	25*
CC1=NN(c2ccc(Cl)cc2)C(=O)C1C(c1ccccc1O)c1c(C)[nH]n(-c2ccc(Cl)cc2)c1=O (stereo not given)	0	0.9	14	1	32*	8	8
COc1ccc(CCn2c3c(c(=O)[nH]c2=O)C(NC(=O)c2cccs2)(C(F)(F)F)C(=O)N3)cc1OC (stereo not given)	2	1	2	1	27*	-3	8
COC(=O)C(C)(C)ONC(=O)Nc1ccc(C)cc1	0	1	-11	1	4	2	x
O=C(NN1C(=O)/C(=C/C=C/c2ccco2)SC1=S)c1ccncc1	x	x	x	1	40*	x	11
Cc1cc(=O)n(-c2ccc(Cl)cc2)c(=O)[nH]1	-1	1	-16	1	4	-3	x
CC1CN(C(=O)COC(=O)c2ccc(Cl)nc2)CC(C)O1 (stereo not given)	0	1	-5	0	0	-2	x
COc1ccc(/C=N\NC(=O)c2cc(O)c(O)c(O)c2)cc1CN1CCN(c2ccc(F)cc2)CC1	1	0.9	-21	0	17*	9	26*
CCCCn1c(NS(=O)(=O)c2ccccc2)c(S(=O)(=O)c2ccc(C)cc2)c2nc3ccccc3nc21	100*	1	-16	0	25*	-2	29*
CCOC(=O)c1[nH]c2ccccc2c1NC(=O)CCN1CC(C)OC(C)C1 (stereo not given)	-5	1	-5	0	-5	-1	x
Oc1ccc(/C=N/NC(=S)Nc2cccnc2)c(O)c1	0	1	-35	0	19*	-4	26*
SMILES	DTT redox prof	TNAP act hi DEA	TNAP inh noacc	PERK inh	p97 inhibitor	TNAP inh hiacc	p97 confirm
O=C1NC(=S)S/C1=C\c1ccc(SCc2ccccc2)o1	0	0.8	-4	0	11	16	x
O=c1[nH]c(S)c(/C=C2\C=Nc3ccccc32)s1	x	x	x	2	22*	x	16*
COc1ccc(OC)c2sc(NC(=O)CCSc3ccccc3)nc12	-1	1.1	4	1	5	-6	x
Cc1ccc2[nH]c(=O)c(CN(CCCN(C)C)C(=O)Nc3ccc(F)cc3)cc2c1	-1	1	-7	0	16*	-3	4
Cc1ccc(NC(=O)CN2C(=O)N/C(=C/c3cc(C)n(-c4ccc(C(=O)O)cc4)c3C)C2=O)cc1	-1	1	-10	1	7	-1	x
O=C(O)c1ccccc1SCC(=O)N1c2ccccc2Sc2ccccc21	1	1	-23	2	66*	-4	-1
COc1ccc2c(c1)Cc1sc(NC(=O)c3ccccc3)nc1-2	1	1	-5	0	18*	-1	2
Cc1ccccc1NC(=O)Nc1cc(S(N)(=O)=O)ccc1C	-3	1	-10	1	1	0	x
CCOc1ccc(N=C2SC(C(=O)Nc3ccccc3C#N)C(N)=C2C(=O)Nc2ccc(Cl)cc2)cc1 (stereo not given)	-2	1	-13	0	19*	-3	24*
C=CC(=O)N=c1sc2ccccc2n1-c1ccccc1	5	1	-6	1	18*	-2	17*
CCOc1ccc(C2=Nn3c(nnc3-c3ccccc3OC)SC2)cc1	2	1	-2	-1	-3	-4	x
Fc1ccc(-n2nnnc2-c2ccccc2Cl)cc1	0	1.1	-10	0	-1	-5	x
CCN(Cc1ccncc1)Cc1cn(C)nc1-c1ccc(Oc2ccccc2)cc1	-1	1.1	-8	-1	-10	-10	x
